Laboratory results from ChEMBL document CHEMBL1143061, “Synthesis and antifungal activities of 5-(3,4,5-trimethoxyphenyl)-2-sulfonyl-1,3,4-thiadiazole and 5-(3,4,5-trimethoxyphenyl)-2-sulfonyl-1,3,4-oxadiazole derivatives” (Bioorg Med Chem, 2007).
Converted amounts (≈) assume the structure as drawn.

Key:
Botrytis cinerea [1] = assay: Antifungal activity against Botrytis cinerea at 50 ug/mL; assay type: functional
Fusarium graminearum [2] = assay: Antifungal activity against Gibberella zeae at 50 ug/mL; assay type: functional
Sclerotinia sclerotiorum [3] = assay: Antifungal activity against Sclerotinia sclerotiorum at 50 ug/mL; assay type: functional
Sclerotinia sclerotiorum [4] = assay: Antifungal activity against Sclerotinia sclerotiorum; assay type: functional, organism-based
Cytospora = assay: Growth inhibition of Cytospora mandshurica; assay type: functional
Botrytis cinerea [5] = assay: Antifungal activity against Botrytis cinerea; assay type: functional, organism-based
Fusarium oxysporum = assay: Growth inhibition of Fusarium oxysporum; assay type: functional, organism-based
How it was run: (§1)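 In vitro inhibition of mycelial growth, with hymexazol as the reference fungicide. The EC50, the concentration that inhibits growth by 50%, was read from a dose–response curve. Results come from three separate experiments, each run in triplicate.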

[6] = tested on: Colletotrichum gloeosporioides; assay: Growth inhibition of Colletotrichum gloeosporioides; assay type: functional, organism-based
Rhizoctonia solani = assay: Growth inhibition of Rhizoctonia solani; assay type: functional, organism-based; how it was run: as §1
Pyricularia grisea = assay: Growth inhibition of Pyricularia grisea; assay type: functional, organism-based
Pyricularia oryzae = assay: Growth inhibition of Pyricularia oryzae; assay type: functional, organism-based
Fusarium graminearum [7] = assay: Antifungal activity against Gibberella zeae; assay type: functional, organism-based
How it was run: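 In vitro inhibition of fungal mycelial growth. EC50 read from the dose–response curve. Three separate experiments, each in triplicate. Hymexazol was the standard reference.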

Phytophthora infestans = assay: Growth inhibition of Phytophthora infestans; assay type: functional, organism-based

C=CCS(=O)(=O)c1nnc(-c2cc(OC)c(OC)c(OC)c2)s1
inhibition at 50 µg/mL (Botrytis cinerea [1]): 47.3%
inhibition at 50 µg/mL (Fusarium graminearum [2]): 14%
inhibition at 50 µg/mL (Sclerotinia sclerotiorum [3]): 40.5%

COc1cccc(CS(=O)(=O)c2nnc(-c3cc(OC)c(OC)c(OC)c3)s2)c1
inhibition at 50 µg/mL (Botrytis cinerea [1]): 53.4%
inhibition at 50 µg/mL (Fusarium graminearum [2]): 43.2%
inhibition at 50 µg/mL (Sclerotinia sclerotiorum [3]): 74.5%

CCCS(=O)(=O)c1nnc(-c2cc(OC)c(OC)c(OC)c2)o1
inhibition at 50 µg/mL (Botrytis cinerea [1]): 59.4%
inhibition at 50 µg/mL (Fusarium graminearum [2]): 59%
inhibition at 50 µg/mL (Sclerotinia sclerotiorum [3]): 64%

CCOC(=O)CS(=O)(=O)c1nnc(-c2cc(OC)c(OC)c(OC)c2)o1
inhibition at 50 µg/mL (Botrytis cinerea [1]): 81.9%
inhibition at 50 µg/mL (Fusarium graminearum [2]): 52%
inhibition at 50 µg/mL (Sclerotinia sclerotiorum [3]): 79.9%

COc1cccc(CS(=O)(=O)c2nnc(-c3cc(OC)c(OC)c(OC)c3)o2)c1
inhibition at 50 µg/mL (Botrytis cinerea [1]): 38.1%
inhibition at 50 µg/mL (Fusarium graminearum [2]): 5.7%
inhibition at 50 µg/mL (Sclerotinia sclerotiorum [3]): 40.6%

CCS(=O)(=O)c1nnc(-c2cc(OC)c(OC)c(OC)c2)o1
inhibition at 50 µg/mL (Botrytis cinerea [1]): 100%
EC50 (Sclerotinia sclerotiorum [4]): 4.3 µg/mL (≈ 13.1 µM)
EC50 (Cytospora): 20.5 µg/mL (≈ 62.4 µM)
EC50 (Botrytis cinerea [5]): 2.9 µg/mL (≈ 8.83 µM)
inhibition at 50 µg/mL (Sclerotinia sclerotiorum [3]): 100%
EC50 (Fusarium oxysporum): 18 µg/mL (≈ 54.8 µM)
EC50 [6]: 26.3 µg/mL (≈ 80.1 µM)
EC50 (Rhizoctonia solani): 45.6 µg/mL (≈ 139 µM)

C=CCS(=O)(=O)c1nnc(-c2cc(OC)c(OC)c(OC)c2)o1
inhibition at 50 µg/mL (Botrytis cinerea [1]): 40.9%
inhibition at 50 µg/mL (Fusarium graminearum [2]): 26.4%
inhibition at 50 µg/mL (Sclerotinia sclerotiorum [3]): 40.9%

COc1cc(-c2nnc(S(=O)(=O)Cc3ccc([N+](=O)[O-])cc3)o2)cc(OC)c1OC
inhibition at 50 µg/mL (Botrytis cinerea [1]): 76.8%
inhibition at 50 µg/mL (Fusarium graminearum [2]): 42.1%
inhibition at 50 µg/mL (Sclerotinia sclerotiorum [3]): 62.2%

COc1cc(-c2nnc(S(=O)(=O)Cc3ccc(Cl)nc3)s2)cc(OC)c1OC
inhibition at 50 µg/mL (Botrytis cinerea [1]): 25.9%
inhibition at 50 µg/mL (Fusarium graminearum [2]): -1.1%
inhibition at 50 µg/mL (Sclerotinia sclerotiorum [3]): 21.3%

COc1cc(-c2nnc(S(=O)(=O)Cc3ccccc3)s2)cc(OC)c1OC
inhibition at 50 µg/mL (Botrytis cinerea [1]): 27.5%
inhibition at 50 µg/mL (Fusarium graminearum [2]): 8.3%
inhibition at 50 µg/mL (Sclerotinia sclerotiorum [3]): 22.9%

CCOC(=O)CS(=O)(=O)c1nnc(-c2cc(OC)c(OC)c(OC)c2)s1
inhibition at 50 µg/mL (Botrytis cinerea [1]): 49.7%
inhibition at 50 µg/mL (Fusarium graminearum [2]): 21.1%
inhibition at 50 µg/mL (Sclerotinia sclerotiorum [3]): 49.4%

COc1cc(-c2nnc(S(=O)(=O)Cc3cccc([N+](=O)[O-])c3)o2)cc(OC)c1OC
inhibition at 50 µg/mL (Botrytis cinerea [1]): 40.7%
inhibition at 50 µg/mL (Fusarium graminearum [2]): 11.8%
inhibition at 50 µg/mL (Sclerotinia sclerotiorum [3]): 38.3%

COc1ccc(CS(=O)(=O)c2nnc(-c3cc(OC)c(OC)c(OC)c3)o2)cc1
inhibition at 50 µg/mL (Botrytis cinerea [1]): 58.5%
inhibition at 50 µg/mL (Fusarium graminearum [2]): 33.9%
inhibition at 50 µg/mL (Sclerotinia sclerotiorum [3]): 58.5%

COc1cc(-c2nnc(S(=O)(=O)Cc3ccc(F)cc3)o2)cc(OC)c1OC
inhibition at 50 µg/mL (Botrytis cinerea [1]): 41.6%
inhibition at 50 µg/mL (Fusarium graminearum [2]): 28.1%
inhibition at 50 µg/mL (Sclerotinia sclerotiorum [3]): 62.7%

COc1cc(-c2nnc(S(=O)(=O)Cc3ccccc3Cl)o2)cc(OC)c1OC
inhibition at 50 µg/mL (Botrytis cinerea [1]): 26.1%
inhibition at 50 µg/mL (Fusarium graminearum [2]): 11.9%
inhibition at 50 µg/mL (Sclerotinia sclerotiorum [3]): 39.6%

COc1ccccc1CS(=O)(=O)c1nnc(-c2cc(OC)c(OC)c(OC)c2)o1
inhibition at 50 µg/mL (Botrytis cinerea [1]): 42.3%
inhibition at 50 µg/mL (Fusarium graminearum [2]): 23.7%
inhibition at 50 µg/mL (Sclerotinia sclerotiorum [3]): 37.2%

COc1cc(-c2nnc(S(=O)(=O)Cc3cccc(F)c3)o2)cc(OC)c1OC
inhibition at 50 µg/mL (Botrytis cinerea [1]): 35.8%
inhibition at 50 µg/mL (Fusarium graminearum [2]): 9.3%
inhibition at 50 µg/mL (Sclerotinia sclerotiorum [3]): 38.3%

COc1cc(-c2nnc(S(=O)(=O)Cc3ccccc3F)o2)cc(OC)c1OC
inhibition at 50 µg/mL (Botrytis cinerea [1]): 52.3%
inhibition at 50 µg/mL (Fusarium graminearum [2]): 18.2%
inhibition at 50 µg/mL (Sclerotinia sclerotiorum [3]): 33.4%

COc1cc(-c2nnc(S(=O)(=O)Cc3ccc(Cl)cc3)o2)cc(OC)c1OC
inhibition at 50 µg/mL (Botrytis cinerea [1]): 30.8%
inhibition at 50 µg/mL (Fusarium graminearum [2]): 23.3%
inhibition at 50 µg/mL (Sclerotinia sclerotiorum [3]): 35.5%

COc1cc(-c2nnc(S(=O)(=O)Cc3ccc(Cl)nc3)o2)cc(OC)c1OC
inhibition at 50 µg/mL (Botrytis cinerea [1]): 60.3%
inhibition at 50 µg/mL (Fusarium graminearum [2]): 38.9%
inhibition at 50 µg/mL (Sclerotinia sclerotiorum [3]): 67.9%

COc1cc(-c2nnc(S(C)(=O)=O)o2)cc(OC)c1OC
inhibition at 50 µg/mL (Botrytis cinerea [1]): 100%
EC50 (Pyricularia grisea): 30.8 µg/mL (≈ 98 µM)
EC50 (Pyricularia oryzae): 90.7 µg/mL (≈ 289 µM)
EC50 (Sclerotinia sclerotiorum [4]): 12.5 µg/mL (≈ 39.8 µM)
EC50 (Cytospora): 80.5 µg/mL (≈ 256 µM)
inhibition at 50 µg/mL (Fusarium graminearum [2]): 55.8%
EC50 (Botrytis cinerea [5]): 11.7 µg/mL (≈ 37.2 µM)
EC50 (Fusarium graminearum [7]): 28.8 µg/mL (≈ 91.6 µM)
inhibition at 50 µg/mL (Sclerotinia sclerotiorum [3]): 100%
EC50 (Fusarium oxysporum): 24.5 µg/mL (≈ 77.9 µM)
EC50 (Phytophthora infestans): 83.2 µg/mL (≈ 265 µM)
EC50 [6]: 21.8 µg/mL (≈ 69.4 µM)
EC50 (Rhizoctonia solani): 93.3 µg/mL (≈ 297 µM)

COc1cc(-c2nnc(S(C)(=O)=O)s2)cc(OC)c1OC
inhibition at 50 µg/mL (Botrytis cinerea [1]): 27.1%
inhibition at 50 µg/mL (Fusarium graminearum [2]): 11.6%
inhibition at 50 µg/mL (Sclerotinia sclerotiorum [3]): 40.7%

COc1cc(-c2nnc(S(=O)(=O)Cc3ccc([N+](=O)[O-])cc3)s2)cc(OC)c1OC
inhibition at 50 µg/mL (Botrytis cinerea [1]): 30.3%
inhibition at 50 µg/mL (Fusarium graminearum [2]): -1.8%
inhibition at 50 µg/mL (Sclerotinia sclerotiorum [3]): 20%

CCCS(=O)(=O)c1nnc(-c2cc(OC)c(OC)c(OC)c2)s1
inhibition at 50 µg/mL (Botrytis cinerea [1]): 33.5%
inhibition at 50 µg/mL (Fusarium graminearum [2]): 13.5%
inhibition at 50 µg/mL (Sclerotinia sclerotiorum [3]): 38.1%

COc1cc(-c2nnc(S(=O)(=O)Cc3ccc(Cl)cc3)s2)cc(OC)c1OC
inhibition at 50 µg/mL (Botrytis cinerea [1]): 20.8%
inhibition at 50 µg/mL (Fusarium graminearum [2]): 5.5%
inhibition at 50 µg/mL (Sclerotinia sclerotiorum [3]): 20.3%

COc1cc(-c2nnc(S(=O)(=O)Cc3ccccc3)o2)cc(OC)c1OC
inhibition at 50 µg/mL (Botrytis cinerea [1]): 67.3%
inhibition at 50 µg/mL (Fusarium graminearum [2]): 54.9%
inhibition at 50 µg/mL (Sclerotinia sclerotiorum [3]): 71.2%

Cc1cc(O)no1 [HYMEXAZOL]
inhibition at 50 µg/mL (Botrytis cinerea [1]): 75.4%
inhibition at 50 µg/mL (Fusarium graminearum [2]): 52.9%
inhibition at 50 µg/mL (Sclerotinia sclerotiorum [3]): 77.5%
EC50 (Fusarium oxysporum): 29.1 µg/mL (≈ 294 µM)
EC50 (Rhizoctonia solani): 52.1 µg/mL (≈ 526 µM)
